# According to ChEMBL document CHEMBL4196182, “Hexaricins, Pradimicin-like Polyketides from a Marine Sediment-Derived Streptosporangium sp. and Their Antioxidant Effects” (J Nat Prod, 2018):
# Tests used:
# Type in all cases: functional
# [1] = Antioxidant activity assessed as DPPH radical scavenging activity incubated for 30 mins by UV/visible spectrophotometric analysis
# Procedure, shortened: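 Test samples in MeOH at 1.875−120 μg/mL reacted with DPPH in MeOH (negative control DPPH 0.1 mM). Absorbance read at 517 nm; scavenging % computed against the DPPH-only control, correcting for sample absorbance without DPPH. EC50 is the concentration giving 50% scavenging. Independent repeats at least three times, reported as mean ± standard deviation.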
# [2] = Antioxidant activity assessed as hydroxyl radical scavenging activity incubated for 10 mins in presence of salicylic acid
# Procedure, shortened: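 Modified Smirnoff method. Equal volumes of sample in MeOH, FeSO4 (6 mM) and ethanolic salicylic acid (6 mM), then H2O2 (6 mM), giving final sample levels of 0.2−1 mg/mL. Held 10 min at room temperature, then read at 510 nm. Scavenging % uses blanks with and without H2O2 against the negative control. EC50 taken at 50% scavenging. Repeated at least three times, mean ± standard deviation.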
# [3] = Antioxidant activity assessed as superoxide anion radical scavenging activity incubated for 20 mins measured every 30 secs for 5 mins in presence of pyrogallol
SMILES,EC50 [1],EC50 [2],EC50 [3]
CC(C)(C)c1cc(O)ccc1O [E319],10 µM,1920 µM,482 µM
CCC(=O)O[C@@H]1Cc2cc3c(c(O)c2-c2c(O)c4c(c(OC)c21)C(=O)c1c(O)cccc1C4=O)C(=O)O[C@H](C)C3,30 µM,831 µM,754 µM
COc1c2c(c(O)c3c1C(=O)c1c(O)cccc1C3=O)-c1c(cc3c(c1O)C(=O)OC(C)(OC)C3)CC2 (centres undefined),2.7 µM,519 µM,139 µM
COc1c2c(c(O)c3c1[C@H](O)Cc1cc4c(c(O)c1-3)C(=O)O[C@H](C)C4)C(=O)c1cccc(O)c1C2=O,21 µM,723 µM,589 µM
COc1c2c(c(O)c3c1C(=O)c1c(O)cccc1C3=O)-c1c(cc3c(c1O)C(=O)O[C@H](C)C3)CC2,42 µM,1530 µM,1100 µM
COc1c2c(c(O)c3c1[C@H](OC(=O)C(C)C)Cc1cc4c(c(O)c1-3)C(=O)O[C@H](C)C4)C(=O)c1cccc(O)c1C2=O,30 µM,804 µM,746 µM
COc1c2c(c(O)c3c1[C@H](O)Cc1cc(CC(C)=O)c(C(=O)O)c(O)c1-3)C(=O)c1cccc(O)c1C2=O,25 µM,840 µM,681 µM
COc1c2c(c(O)c3c1C(=O)c1c(O)cccc1C3=O)-c1c(cc3c(c1O)C(=O)OC(C)(O)C3)CC2 (centres undefined),2.9 µM,619 µM,83 µM
